# Measured values as given in PubChem BioAssay AID1216 (Sanford-Burnham Center for Chemical Genomics, 2008).
# About 660 (0.35%) of roughly 190,000 compounds were called active.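 Rule for the calls: active = activation factor of 2 or more at 20 µM; inactive = the rest.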 Many of the other results were omitted from the sample, so actives are more common in it than they were.
# Biological target: Mannose-6-phosphate isomerase (Homo sapiens) (UniProt P34949)
# Test: MPI activation at elevated mannose 6-phosphate – biochemical, fluorescence intensity, near-saturating mannose 6-phosphate, primary screen (AID 1216)
# Settings: coupled PMI enzyme assay, resazurin fluorescence, 20 min; at 20 µM; hits give high values; 1 = untreated enzyme, 0 = substrate-free blank
# Outline: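 Test system: human phosphomannose isomerase with PGI, G6PDH, diaphorase coupling enzymes; amount: 15 ng/mL PMI; incubation: enzyme reaction with compound 20 min at room temperature; technique: resorufin fluorescence (Ex 544/Em 590 nm) from resazurin via diaphorase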
# Mannose-6-phosphate isomerase (Homo sapiens), sequence (P34949 whole entry, looked up): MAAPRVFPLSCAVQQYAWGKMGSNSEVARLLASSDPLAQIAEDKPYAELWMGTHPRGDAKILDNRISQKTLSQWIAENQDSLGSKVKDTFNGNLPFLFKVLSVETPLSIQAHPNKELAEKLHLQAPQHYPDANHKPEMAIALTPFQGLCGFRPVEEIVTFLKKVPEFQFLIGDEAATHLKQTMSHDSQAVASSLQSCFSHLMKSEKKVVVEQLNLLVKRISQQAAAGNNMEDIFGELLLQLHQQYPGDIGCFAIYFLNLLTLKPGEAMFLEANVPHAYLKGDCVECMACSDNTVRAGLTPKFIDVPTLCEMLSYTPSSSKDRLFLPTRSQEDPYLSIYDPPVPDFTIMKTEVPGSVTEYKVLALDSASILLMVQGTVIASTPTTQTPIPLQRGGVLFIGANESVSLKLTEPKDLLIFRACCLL
row,Compound,activation factor
1,O=C(NNC1CC(=O)N(c2cccc(Cl)c2)C1=O)c1cccnc1 (stereo not drawn),1.2 (inactive)
2,CCCSc1nc2c(c(=O)n(C)c(=O)n2C)n1Cc1ccc(C)cc1,1 (inactive)
3,CC(C)(C)C(=O)CSc1nc2ccccc2o1,0.9 (inactive)
4,O=C(O)c1ccc(N/N=C/c2cn(-c3ccccc3)nc2-c2cccs2)cc1,1.7 (inactive)
5,CCN(CC)CCN1C(=O)C(=O)/C(=C(/O)c2ccccc2)C1c1ccccc1F (stereo not drawn),1 (inactive)
6,N/C(=N\OS(=O)(=O)c1cccc([N+](=O)[O-])c1)c1ccncc1,1 (inactive)
7,O=C(COC(=O)c1ccc(F)cc1)Nc1nc2ccc([N+](=O)[O-])cc2s1,1 (inactive)
8,Cn1cccc1/C=N/NC(=O)c1ccc(OC(F)(F)C(F)F)cc1,0.9 (inactive)
9,Cc1ccc(CNC(=O)COc2ccc3c(c2)CCC3)cc1,1 (inactive)
10,Cc1cc(SCC(=O)NCCN2C(=O)CSC2=O)nc2ccccc12,1.2 (inactive)
11,COc1ccc(-c2c3c(=O)n(C)c(=O)n(C)c3cn2-c2cccc(OC)c2)cc1,1.2 (inactive)
12,COc1ccccc1N1N=C(c2cccs2)CC1c1ccccc1 (stereo not drawn),1.2 (inactive)
13,COc1ccc(Br)cc1/C=N/Nc1ccc(Cl)c(C(=O)O)c1,2.6 (active)
14,COc1ccc(N2CCN(C(=O)CCSCc3ccccc3F)CC2)cc1,0.9 (inactive)
15,Cc1cccc(N=C2NC(=O)/C(=C/c3cn(C)c4ccccc34)S2)c1,0.9 (inactive)
16,O=C(/C=C/NCc1ccc(F)cc1)c1ccccc1,1 (inactive)
17,Cc1ccc(Cl)cc1NC(=O)c1ccccn1,1 (inactive)
18,O=C(Nc1ccc([N+](=O)[O-])cc1)C1CC12CCC2 (stereo not drawn),1.1 (inactive)
19,COc1ccc(-c2c3c(=O)n(C)c(=O)n(C)c3cn2NC(C)=O)cc1,2 (active)
20,COc1ccc2c(-c3ccccc3)cc(SCC(=O)N(C)C3CCS(=O)(=O)C3)nc2c1 (stereo not drawn),1.3 (inactive)
21,Cc1ccc(N2NC(=O)/C(=C/C=C/c3ccco3)C2=O)cc1C,1.2 (inactive)
22,Cc1ccc(/C(N)=N/OC(=O)COc2ccc(Cl)c(C)c2)cc1,1 (inactive)
23,COc1cc(C(=O)OCc2ccc([N+](=O)[O-])cc2)cc(OC)c1OC,2 (active)
24,C/C(=N\NC(=S)NCc1ccccc1)C1CCCCC1,1.2 (inactive)
25,O=C1CC(NNc2ccccc2)C(=O)N1c1cccc(Cl)c1 (stereo not drawn),2 (active)
26,CCN(CC)C(=O)C(=O)Nc1cccc(Br)c1,0.9 (inactive)

row,Compound,activation factor
1,O=C(c1cn(-c2ccccc2)nc1-c1cc2ccccc2oc1=O)N1CCOCC1,1 (inactive)
2,O=C(CCNC(=O)Cn1ccc2ccccc2c1=O)NCCC1=CCCCC1,1.1 (inactive)
3,NS(=O)(=O)c1cccc(NC(=O)CN2CCCc3ccccc32)c1,1.1 (inactive)
4,Cc1ccc(-c2nn(-c3cccc(F)c3)cc2CNCCc2ccncc2)o1,1 (inactive)
5,CC(NC(=O)C(=O)N/N=C/c1ccc(Cl)cc1)c1ccccc1 (stereo not drawn),1.1 (inactive)
6,COC(=O)c1nc(NC(=O)c2ccc(F)cc2)n[nH]1,1 (inactive)
7,COc1ccc(C2CC(c3cccs3)=NN2c2ccccc2)cc1 (stereo not drawn),1.2 (inactive)
8,O=C(NCc1ccccc1Cl)C1CCCO1 (stereo not drawn),1 (inactive)
9,Cc1ccnc(NC(=O)CCC(=O)N(CC(=O)NCCc2ccccc2)Cc2cccs2)c1,1 (inactive)
10,COC(=O)c1[nH]c2ccccc2c1NC(=O)CN1CCCc2ccccc21,0.9 (inactive)
11,COc1ccc(CNC2CCCCC2)cc1,1 (inactive)
12,Cc1ccc(OCc2n[nH]c(=S)n2-c2ccc(C)cc2)cc1,0.8 (inactive)
13,COc1ccc(NC(=O)c2sc(N3CCOCC3)nc2-c2ccccc2)c(OC)c1,1 (inactive)
14,Cc1cccc(C)c1NC(=O)c1ccc(CN2CCc3ccccc3C2)cc1,1 (inactive)
15,CCn1cc(-c2cc(C(=O)O)on2)c(C)n1,1.2 (inactive)
16,OCCC#Cc1ccc(CN2CCN(Cc3ccsc3)C(CCO)C2)cc1 (stereo not drawn),1 (inactive)
17,CC1(C)OC(=O)C(=CSc2ccc(C(C)(C)C)cc2)C(=O)O1,1.1 (inactive)
18,Cc1ccc(N2C(=O)C(Cc3ccccc3)NC2=S)cc1 (stereo not drawn),0.8 (inactive)
19,COc1ccc(/C=N/N=C2/C(=O)Nc3ccccc32)cc1O,1 (inactive)
20,CCC(CC)C(=O)Nc1ccc(S(=O)(=O)Nc2nccs2)cc1,0.9 (inactive)
21,O=C(CCCn1c(=O)c2sccc2n(CC(=O)NCC2CCCO2)c1=O)NCc1ccco1 (stereo not drawn),0.9 (inactive)
22,COc1ccc(/C=C/C(=O)c2ccc(OC)cc2O)cc1,0.9 (inactive)
23,Cc1ccc(-c2nc(C)sc2CC(=O)OCC(=O)Nc2c(F)cccc2F)cc1,0.9 (inactive)
24,COCCCNC(=S)NC(=O)c1ccc([N+](=O)[O-])cc1,0.9 (inactive)
25,Cn1nc(-c2ccccc2)c(CO)c1Sc1ccccc1,1 (inactive)
26,O=C(Nc1ccccc1)c1cc2ccccc2[nH]1,0.9 (inactive)

row,Compound,activation factor
1,CCC1=NN(C(=O)Cc2ccc([N+](=O)[O-])cc2)C(O)(c2ccc(Br)cc2)C1 (stereo not drawn),0.9 (inactive)
2,C=CCn1c(C)cc(C2=NNC(=NCC)SC2)c1C,1.1 (inactive)
3,COc1ccc(Br)cc1/C=N/n1c(C)nnc1C,1 (inactive)
4,O=C(CSc1ncccn1)NCCc1ccccc1,1 (inactive)
5,COC(=O)c1sc(=S)n(-c2ccccc2)c1N,0.9 (inactive)
6,O=S(=O)(Nc1cc(S(=O)(=O)N2CCOCC2)ccc1N1CCCC1)c1cccs1,1.1 (inactive)
7,Cc1ccc(S(=O)(=O)CCC(=O)OCc2ccccc2)cc1,1 (inactive)
8,CCn1c(SCC(=O)N(C)C2CCS(=O)(=O)C2)nnc1-c1cccs1 (stereo not drawn),1.1 (inactive)
9,C/C(N)=C(/C#N)C(=O)COC(=O)C1CCN(C(=O)c2ccc(Cl)cc2)CC1,1 (inactive)
10,Cc1cc(C(=O)COC(=O)C2CC2)c(C)n1-c1ccc(F)cc1,0.9 (inactive)
11,Cc1cc(C)cc(C(=O)NCC(=O)OCC(=O)N2CCCCC2)c1,1.2 (inactive)
12,CSc1cccc(NC(=S)N(Cc2ccccc2)Cc2ccccn2)c1,0.9 (inactive)
13,O=C(NN=C1CCC(=NNC(=O)c2cccnc2)CC1)c1cccnc1,2 (active)
14,O=c1oc2ccccc2cc1-c1cn(-c2ccccc2)c(=S)[nH]1,2.3 (active)
15,Nc1ncc(-c2cc3ccccc3oc2=O)s1,0.8 (inactive)
16,CCN(CC)CC1(O)CCN(C(=O)c2ccc(Cl)c(Cl)c2)CC1,0.9 (inactive)
17,CSc1nc(O)c(Cc2ccccc2)c(=O)[nH]1,1 (inactive)
18,Cc1cccc(C)c1NC(=O)CNC(=O)Cc1ccc(Br)cc1,1 (inactive)
19,O=C(NC1CCCC1)C(c1ccc(N2CCOCC2)cc1)N(C(=O)c1ccco1)c1ccccc1F (stereo not drawn),0.9 (inactive)
20,CC1=C(C)CC(C(=O)NNC(=O)c2csc3c2CCC(C(C)(C)C)C3)C(C(=O)O)C1 (stereo not drawn),1 (inactive)
21,COc1ccccc1N(CC(=O)Nc1ccc(C(F)(F)F)cc1)S(C)(=O)=O,1.1 (inactive)
22,COc1ccccc1NC(=O)C1=C(C)Nc2nc3ccccc3n2C1c1cccs1 (stereo not drawn),1 (inactive)
23,O=C(NNC(=O)c1ccccc1[N+](=O)[O-])Nc1ccccc1C(F)(F)F,1 (inactive)
24,O=C(CNC(=O)c1cc(=O)[nH]c2ccccc12)Nc1ccc(F)c(F)c1,0.9 (inactive)
25,CC(=O)c1cc(C#N)c(N2CC(C)OC(C)C2)nc1C (stereo not drawn),1 (inactive)
26,Cc1cc(C)c2nc(SCC(=O)N(C)C3CCS(=O)(=O)C3)cc(C)c2c1 (stereo not drawn),2 (active)

row,Compound,activation factor
1,Cc1ccc(N=C2NC(=O)/C(=C/C=C/c3ccco3)S2)cc1C,2 (active)
2,COCCCNC(=S)NCCNc1nc2cc(C)c(C)cc2cc1C#N,2.1 (active)
3,COc1ccc(C(=O)CSc2nc(C)cc(C)n2)cc1[N+](=O)[O-],0.9 (inactive)
4,COc1ccccc1CC(=O)Nc1ccc(F)cc1F,1 (inactive)
5,CSc1c(SCc2ccccc2)cnn(Cc2ccccc2)c1=O,2.4 (active)
6,O=C(/C=C/c1ccc(Cl)c([N+](=O)[O-])c1)c1cccnc1,1.1 (inactive)
7,COc1ccc(Cc2nnc(SC)[nH]c2=O)cc1,2 (active)
8,COc1ccc(C(=O)/C=C/c2ccc(OC3CSC3)cc2)cc1,0.9 (inactive)
9,Cc1nccn1CCC1CCCCN1C(=O)CCc1nnc(-c2ccsc2)o1 (stereo not drawn),0.9 (inactive)
10,COc1cccc(-n2cc3c(c2-c2ccccc2)c(=O)n(C)c(=O)n3C)c1,1 (inactive)
11,O=C(CC1C(=O)NCCN1CC(c1ccccc1)c1ccccc1)NCCc1cn[nH]c1 (stereo not drawn),0.8 (inactive)
12,COCCn1c(C)cc(C(=O)COC(=O)/C=C/c2cccc(OC)c2)c1C,1 (inactive)
13,O=C(NNc1cc(Cl)ccc1Cl)c1cccnc1Cl,2 (active)
14,CCOC(=O)N1CCC(=NNC(N)=O)CC1,1 (inactive)
15,C/C=C/C=C/C(=O)OCC(=O)Nc1ccc(Cl)cc1,1 (inactive)
16,CO/N=C/c1cn(-c2ccc(Cl)cc2)nn1,1 (inactive)
17,Cn1cnnc1Sc1ccc(S(C)(=O)=O)cc1[N+](=O)[O-],0.9 (inactive)
18,NC(=O)c1ccccc1N(Cc1ccccc1)S(=O)(=O)c1ccccc1,1 (inactive)
19,Cc1cc(OCCCN2CCN(Cc3ccccc3)CC2)ccc1[N+](=O)[O-],1 (inactive)
20,Cc1ccc(NC(=O)NC(=O)N(C2CCCCC2)S(=O)(=O)c2ccccc2)cc1,0.9 (inactive)
21,Cc1cccc(C)c1NC(=O)C1(C)c2cccc[n+]2CC(=O)N1Cc1cccs1 (stereo not drawn),2 (active)
22,CS(=O)(=O)N(CC(=O)NC1CCCC1)Cc1ccc(F)cc1,1 (inactive)
23,Cc1ccc(NN=Nc2nc3c([nH]2)c(=O)n(C)c(=O)n3C)cc1,2 (active)
24,Cc1ccc(CNC(=O)c2cccnc2Cl)cc1,1 (inactive)
25,CCCC(=O)Nc1cccc(NC(=S)NC(=O)C(C)Oc2ccc(Cl)cc2Cl)c1 (stereo not drawn),1 (inactive)
